Laboratory results: ChEMBL document CHEMBL3102696, “Synthesis/biological evaluation of hydroxamic acids and their prodrugs as inhibitors for Botulinum neurotoxin A light chain” (Bioorg Med Chem, 2014)
The source made the active and inactive calls. The rule behind the calls is not given here.

Experiments:
[1] = target: Botulinum neurotoxin type A (Clostridium botulinum) (UniProt P0DPI0); details: Hall A hyper
[2] = target: T1, Botulinum neurotoxin type A (Clostridium botulinum, UniProt P0DPI0); experiment: Inhibition of Clostridium botulinum BoNT/A light chain (1 to 425 amino acids) by FRET method
T1 sequence (P0DPI0 2-448 limits assumed): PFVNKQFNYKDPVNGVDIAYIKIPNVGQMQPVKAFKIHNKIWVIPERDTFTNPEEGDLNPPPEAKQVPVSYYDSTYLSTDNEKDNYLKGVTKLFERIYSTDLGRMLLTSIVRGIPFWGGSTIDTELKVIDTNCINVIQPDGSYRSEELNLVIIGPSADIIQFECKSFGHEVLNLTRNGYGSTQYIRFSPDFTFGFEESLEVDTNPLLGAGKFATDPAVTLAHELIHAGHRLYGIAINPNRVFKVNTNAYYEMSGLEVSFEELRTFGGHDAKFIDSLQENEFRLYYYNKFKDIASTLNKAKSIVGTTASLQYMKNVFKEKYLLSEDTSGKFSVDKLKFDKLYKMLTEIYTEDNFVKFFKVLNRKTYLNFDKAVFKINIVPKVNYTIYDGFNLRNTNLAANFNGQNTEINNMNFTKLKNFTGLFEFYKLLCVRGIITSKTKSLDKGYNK
Procedure, shortened: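 Recombinant truncated light chain (residues 1–425) at 37 nM, incubated with SNAPtide, a 13mer SNAP-25 pseudosubstrate carrying a FITC fluorophore and a DABCYL quencher. Cleavage read as FRET fluorescence.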

[3] = Cytotoxicity against human induced pluripotent stem cell-derived neurons at 1 mM; details: induced pluripotent stem cell-derived neuron, 1000 µM
[4] = target: Botulinum neurotoxin type A (Clostridium botulinum) (UniProt P0DPI0); details: Hall A hyper; remark: listed apart in the source
[5] = target: T1, Botulinum neurotoxin type A; set-up: species or system Hall A hyper
[6] = target: T1, Botulinum neurotoxin type A; experiment: Inhibition of Clostridium botulinum BoNT/A light chain (1 to 425 amino acids) by LC-MS analysis
[7] = target: Botulinum neurotoxin type A (Clostridium botulinum) (UniProt P0DPI0); details: Hall A hyper; remark: listed apart in the source
[8] = Cytotoxicity against human induced pluripotent stem cell-derived neurons at 150 uM; details: induced pluripotent stem cell-derived neuron
[9] = Cytotoxicity against human induced pluripotent stem cell-derived neurons at 200 uM; details: induced pluripotent stem cell-derived neuron

Sequence of Botulinum neurotoxin type A (Clostridium botulinum) (P0DPI0 2-448 limits assumed): as above

For `O=C(CC(CCO)c1ccc(Cl)cc1Cl)NOC(=O)NCc1ccccc1` (stereo not drawn), which inhibition [1] is on record?
The inhibition was “Active”.

With `O=C(CC(CC(=O)Nc1ccc(Br)cc1)c1ccc(Cl)cc1Cl)NO` (stereo not drawn) as the compound, how does the IC50 [2] read?
The IC50 was 6.4 µM.

Which IC50 [2] does the source give for `Cc1ccccc1NC(=O)CC(CC(=O)NO)c1ccc(Cl)cc1Cl` (stereo not drawn) here?
Its IC50 is 2 µM.

For `O=C(CC(CCOCCc1ccc(F)cc1)c1ccc(Cl)cc1Cl)NOC(=O)NCc1ccccc1` (stereo not drawn), which Activity [3] is on record?
Its Activity is “Toxic”.

And the inhibition [4]?
Its inhibition is “inactive”.

For `C=CCOCCC(CC(=O)NO)c1ccc(Cl)cc1Cl` (stereo not drawn), which IC50 [2] is on record?
The IC50 was 5.4 µM.

Which EC50 [5] does the source give for `Cc1ccccc1NC(=O)CC(CC(=O)NOC(=O)NCc1ccccc1)c1ccc(Cl)cc1Cl` (stereo not drawn) here?
The EC50 was 209 µM.

Which IC50 [2] does the source give for `O=C(CC(CC(=O)NCCc1ccc(F)cc1)c1ccc(Cl)cc1Cl)NO` (stereo not drawn) here?
Its IC50 is 2.6 µM.

Which IC50 [2] does the source give for `COc1cc(F)ccc1NC(=O)CC(CC(=O)NO)c1ccc(Cl)cc1Cl` (stereo not drawn) here?
The IC50 was 1.1 µM.

And the Ki [6]?
Its Ki is 1 µM.

For `COc1ccc(CCNC(=O)CC(CC(=O)NO)c2ccc(Cl)cc2Cl)cc1` (stereo not drawn), which IC50 [2] is on record?
The IC50 was 6.7 µM.

Which results are given for `O=C(CC(CCOCc1ccccc1)c1ccc(Cl)cc1Cl)NOC(=O)NCc1ccccc1` (stereo not drawn)?
Activity [3]: Toxic; inhibition [4]: inactive

For `O=C(CC(CCOCc1ccccc1)c1ccc(Cl)cc1Cl)NO` (stereo not drawn), which IC50 [2] is on record?
Its IC50 is 2.9 µM.

With `O=C(/C=C/c1ccc(Cl)cc1Cl)NOC(=O)NCc1ccccc1` as the compound, how does the inhibition [7] read?
Its inhibition is “inactive”.

And the Activity [8]?
Its Activity is “Toxic”.

Which IC50 [2] does the source give for `O=C(CC(CCOCC12CC3CC(CC(Br)(C3)C1)C2)c1ccc(Cl)cc1Cl)NO` (stereo not drawn) here?
The IC50 was 13 µM.

For `O=C(CC(CCO)c1ccc(Cl)cc1Cl)NO` (stereo not drawn), which Activity [9] is on record?
The Activity was “Non-toxic”.

Which IC50 [2] does the source give for `O=C(CC(CCOCCc1ccc(F)cc1)c1ccc(Cl)cc1Cl)NO` (stereo not drawn) here?
The IC50 was 0.97 µM.

And the Ki [6]?
The Ki was 2.1 µM.

With `O=C(CC(CC(=O)NCCC1CC1)c1ccc(Cl)cc1Cl)NO` (stereo not drawn) as the compound, how does the IC50 [2] read?
The IC50 was 9.2 µM.

For `O=C(CC(CC(=O)Nc1ccc(Br)cc1)c1ccc(Cl)cc1Cl)NOC(=O)NCc1ccccc1` (stereo not drawn), which EC50 [5] is on record?
Its EC50 is 198 µM.

For `O=C(CC(CCOCC12CC3CC(CC(Br)(C3)C1)C2)c1ccc(Cl)cc1Cl)NOC(=O)NCc1ccccc1` (stereo not drawn), which EC50 [5] is on record?
The EC50 was > 1000 µM.
